Data taken from publication PMC3059335 (Investigational New Drugs, 2010).

Legend:
[1] = tested on: patients with solid tumors; experiment: tumor response, radiographic tumor assessment every 8 weeks; assay type: in vivo, human
Method in brief: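 Patients received continuous IV infusion at fixed dose levels of 1, 2, 4, 8, 12, 18, 27 or 40 mg/hr, with the infusion bag replaced weekly; 4-week cycles without a break. Tumors assessed every 8 weeks (every two cycles). Patients with DLT continued at the next lower dose if toxicities had resolved to grade ≤1 and disease had not progressed.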

[2] = pharmacokinetics of continuous infusion cilengitide; assay type: in vivo, human
Method in brief: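 Test compound given as fixed-dose continuous IV infusion (1–40 mg/hr) via venous access port, diluted in 0.9% NaCl or 5% dextrose; bag changed weekly. Heparinised blood (10 mL) taken day 1 pre-dose and 2 h post-start, then weekly for 4 weeks before and 2 h after bag change. Plasma frozen at −80°C, run in duplicate by HPLC-MS/MS. Steady-state concentration, Vss and clearance reported as mean and SD; Vd assumes 4-h half-life.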

[3] = tested on: patients with solid tumors; experiment: toxicity monitoring of continuous infusion cilengitide; assay type: in vivo
[4] = tested on: αvβ3 and αvβ5-mediated cell adhesion; details: read-out: IC50, inhibition of αvβ3 and αvβ5-mediated cell adhesion; cited from earlier work
[5] = tested on: patients with advanced solid tumours; details: phase I testing of doses up to 2400 mg/m^2 twice weekly; cited from earlier work
[6] = human, cited from earlier work

## CC(C)[C@H]1C(=O)N[C@@H](CCCNC(=N)N)C(=O)NCC(=O)N[C@@H](CC(=O)O)C(=O)N[C@H](Cc2ccccc2)C(=O)N1C [cilengitide]
[1]; 17 of the 35 patients assessed at the end of cycle 2
  objective responses: No objective responses were observed
[1]; data not shown
  relationship between dose level or steady state concentration (Css) and change in tumor size after two cycles: no significant relationship
[1]; two patients, cycle = 4 weeks
  median duration of stable disease: 3.5 cycles
[2]; continuous infusion 1-40 mg/hr, range across dose levels
  cilengitide clearance, range calculated in our study: 55 – 88 mL/min/m^2
[2]; continuous infusion, weekly sampling in cycle 1
  accumulation of cilengitide in the plasma over time: no evidence of accumulation
[3]; continuous infusion, doses up to 40 mg/hr
  maximum tolerated dose (MTD): not reached
[3]; in vivo
  treatment-related hypertension: did not occur in any patients
[3]; in vivo, iv
  maximum feasible dose: 40 mg/h
[4]
  IC50: ~1 µM
[5]
  maximally tolerated dose: not reached
[6]; in vivo
  clearance: 34-66 mL/min/m^2
  plasma half-life: 3 to 5 h
[6]; intermittent dosing
  metabolism, drug accumulation, or enterohepatic circulation: no evidence of metabolism, drug accumulation, or enterohepatic circulation
